Tn7 DDE FP = inhibitors of Tn7 peptide binding to human fibrin DD(E). AID 720508. FP displacement of FITC-Tn7 peptide from fibrin DD(E); 0% = median of compound wells per plate. P02675. hit rate 0.13% among 370,000. inhibition, % at 8.3 µM;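 active means inhibition above the mean of compounds falling within the control limits plus 3 SD of them, cut at about 14% in these data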;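 further: 0% = plate median of compound wells and 100% = 10 µM Aha-Tn7 peptide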
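Also added: labelled Tn7 tracer, 0.1 µM; Assay system: human fibrin DD(E) protein; Amount: 2 µM fibrin DD(E); Schedule: 10 min compound pre-incubation, 3 h probe incubation at room temperature; Repeats: one replicate per compound; Read-out basis: percent inhibition; Measured by: fluorescence polarization of the labelled Tn7 tracer.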
ADAM17 inh = ADAM17 inhibition, QFRET primary screen | P78536 | recombinant ADAM17, EDANS/DABCYL FRET peptide cleavage | inhibition, % at 6.95 µM | hit rate 0.83% among 370,000 | AID 720648;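 active means inhibition above the mean of compounds lying between control limits plus 3 SD, set per campaign, cut at about 8.5% in these data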;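 further: 0% = DMSO-only wells as the low control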
Target sequence (P78536 215-824 limits assumed): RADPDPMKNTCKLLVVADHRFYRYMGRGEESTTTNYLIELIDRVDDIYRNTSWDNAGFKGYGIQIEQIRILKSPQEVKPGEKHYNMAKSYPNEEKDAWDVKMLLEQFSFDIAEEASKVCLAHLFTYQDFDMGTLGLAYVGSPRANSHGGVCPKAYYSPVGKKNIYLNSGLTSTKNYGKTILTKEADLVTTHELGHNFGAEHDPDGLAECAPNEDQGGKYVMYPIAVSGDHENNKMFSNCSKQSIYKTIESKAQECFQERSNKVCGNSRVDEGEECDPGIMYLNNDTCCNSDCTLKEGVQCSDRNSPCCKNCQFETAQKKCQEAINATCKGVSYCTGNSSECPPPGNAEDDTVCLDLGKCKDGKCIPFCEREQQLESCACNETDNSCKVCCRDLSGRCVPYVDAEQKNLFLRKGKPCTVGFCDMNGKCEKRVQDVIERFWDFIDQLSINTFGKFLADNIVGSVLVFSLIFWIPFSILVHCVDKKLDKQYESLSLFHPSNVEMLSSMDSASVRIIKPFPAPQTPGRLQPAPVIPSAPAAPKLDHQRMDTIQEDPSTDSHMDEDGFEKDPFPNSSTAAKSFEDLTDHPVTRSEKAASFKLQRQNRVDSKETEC
ADAM10 inh = inhibits human ADAM10. O14672. recombinant ADAM10, EDANS/DABCYL FRET peptide cleavage, 3 h. inhibition, % at 7 µM. hit rate 0.62% among 370,000. AID 720582;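 active means inhibition above a per-campaign cutoff equal to the mean of compounds falling between control-based bounds plus 3 SD, cut at about 20% in these data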;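 further: 0% = DMSO wells while the 100% control is not disclosed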
MT1-MMP act inh = MT1-MMP (human) activation inhibition; P50281; HT1080 RFP-PRO-GFP cells, GFP/RFP ratio fluorescence, overnight; percent of plate control window, DMSO zero; GFP/RFP ratio change, % at 20 µM; hit rate 0.061% among 360,000; AID 651647;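 active means GFP/RFP ratio change of at least 30% with cell ATP level not reduced by more than half and red fluorescence within 50% of control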
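Assay system: HT1080 RFP-PRO-GFP cells | Dosing: 20 µM single dose, 1% DMSO | Incubation: Cells overnight before dosing, compound overnight, 37 °C, 5% CO2 | Evaluation: GFP/RFP fluorescence ratio | Control set: DMSO-only wells and HT1080 RFP-L50D-GFP cell wells as references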
Tn6 DDE FP = DD(E)-Tn6 binding inhibition, primary FP screen; hit rate 0.21% among 370,000; Fibrin DD(E) TRITC-Tn6 fluorescence polarization displacement; inhibition, % at 8.3 µM;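 active means inhibition above a per-campaign cutoff: mean of compounds within control limits plus 3 SD, cut at about 15% in these data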;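 further: 0% = median of all compound wells on the plate and 100% = blocking peptide control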
ADAM10 counter = counter-screen for ADAM17 exosite inhibitors: inhibitors of human ADAM10 | shares compounds with ADAM17 inh | recombinant ADAM10, EDANS/DABCYL FRET peptide cleavage, 3 h | inhibition, % at 6.95 µM | hit rate 47% among 2,900;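 active means mean inhibition over the triplicate runs exceeds the activity threshold set in the earlier primary screen, cut at about 20% in these data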;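 further: 0% = DMSO wells and 100% = marimastat wells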
ADAM17 confirm = human ADAM17 inhibition, confirmation; shares compounds with ADAM17 inh; recombinant ADAM17, EDANS/DABCYL QFRET peptide cleavage; inhibition, % at 6.95 µM; hit rate 65% among 2,900; AID 743257;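 active means mean inhibition across replicates above the hit cutoff set in the primary screen, cut at about 8.5% in these data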;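 further: 0% = DMSO wells and 100% = marimastat wells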
Starred values were filed as active, the others as inactive; / = no result shown. Shown are actives, neighbours in structure and some others; about 1.6% of the full set was active somewhere.

SMILES | Tn7 DDE FP | ADAM17 inh | ADAM10 inh | MT1-MMP act inh | Tn6 DDE FP | ADAM10 counter | ADAM17 confirm
Cc1ccc(OCCC(=O)OCC(=O)Nc2ccc(C)c(S(=O)(=O)N3CCOCC3)c2)cc1 | 0.9 | 9.1* | 0.5 | -1.4 | 0.5 | 9.6 | 6.7
CCN(C(=O)[C@H]1CC(=O)O[C@@H]1c1ccccc1)c1ccccc1 | -4.1 | -4.0 | -6.5 | / | -8.7 | / | /
COC(=O)C1=C(C)N(Cc2cccc(C(F)(F)F)c2)C(=NCc2ccc(OC)cc2)NC1c1ccc(Cl)cc1 (configuration not stated) | 4.5 | 0.0 | 8.6 | / | 9.7 | / | /
Fc1ccccc1Cn1nnc2c(-n3ccnc3)ncnc21 | -8.7 | 8.7* | 9.7 | -4.3 | 6.8 | -7.6 | -0.4
Cc1ccc(S(=O)(=O)NCCc2nc3ccccc3[nH]2)cc1 | 8.7 | -2.1 | -0.8 | 2.6 | 3.2 | / | /
CC1CCCN(S(=O)(=O)c2ccc(NC(=O)Cn3nnc(-c4ccccc4F)n3)cc2)C1 (configuration not stated) | 2.9 | 10.5* | 17.1 | 6.4 | -11.4 | 16.2 | 10.9*
CCO[C@@H]1OC(C(=O)N2CCN(Cc3ccccc3)CC2)=C[C@H](c2ccc(Br)cc2)[C@H]1CCCO | 1.8 | 10.2* | 18.8 | -0.4 | -5.4 | 4.4 | 7.4
O=C(O)c1ccc2c(c1)N(Cc1cccc(F)c1)C(=O)CS2 | -2.8 | 8.9* | 14.8 | 2.5 | -0.8 | 3.9 | 3.0
NC(=O)c1ncn([C@@H]2O[C@H](CNCc3ccccc3C#Cc3ccccc3)[C@@H](O)[C@H]2O)n1 | 2.8 | -5.2 | -16.6 | 0.3 | -0.2 | / | /
O=c1[nH]c(=S)n(-c2ccc(Br)cc2)c2ncccc12 | 2.1 | 11.0* | 6.0 | 0.3 | -0.8 | 19.7 | 10.9*
CC1(Cc2ccc(F)cc2)C(=O)Nc2ccc(S(=O)(=O)NC3CCCCC3)cc21 (configuration not stated) | 1.2 | 9.1* | 5.0 | -5.5 | -1.5 | -1.7 | 4.4
CC1(Cc2ccc(OC(F)(F)F)cc2)C(=O)Nc2ccc(OC(F)(F)F)cc21 (configuration not stated) | -2.4 | 10.6* | 18.2 | 0.1 | 5.7 | 50.8* | 25.4*
CCCCNC(=O)c1onc(CSc2nc3ccccc3[nH]2)c1C(=O)NCCCC | 6.4 | 4.7 | 11.7 | -0.6 | -0.5 | / | /
CC12CCC(C(=O)Nc3ccc(SC(F)F)cc3)(CC1=O)C2(C)C (configuration not stated) | 4.3 | 14.9* | 9.9 | 3.6 | -4.6 | -0.2 | 3.7
CCN(CC)S(=O)(=O)c1ccc(N=Nc2c(C)[nH]n(C(N)=S)c2=O)cc1 | -0.1 | 12.0* | 9.2 | 12.2 | -6.8 | 8.2 | 2.7
NS(=O)(=O)c1ccc(N/N=C2/CCCCC2C2CCCCC2)c([N+](=O)[O-])c1 (configuration not stated) | 1.1 | 11.7* | 18.2 | -9.7 | -4.7 | 17.4 | 8.7*
COc1cc(C)c(S(=O)(=O)NCc2ccc3c(c2)OCO3)cc1C | 3.3 | -2.3 | -8.8 | 1.6 | -8.3 | / | /
CCC1CCC2(CC1)NC(=O)N(CC(=O)c1c(C)[nH]c3ccccc13)C2=O (configuration not stated) | -3.4 | 8.9* | 18.4 | -12.6 | -2.0 | 4.1 | 7.9
OC(COc1ccc(OCc2ccccc2)cc1)CN1CCOCC1 (configuration not stated) | -5.4 | 10.5* | 10.0 | 7.4 | -4.4 | 5.9 | 4.4
COC(=O)[C@]12C[C@H](CC(=O)N3CCCC3)C(=O)N(CCC3=CCCCC3)C1=C[C@H](C1CCCC1)O[C@@H]2C | 0.8 | -5.5 | -5.3 | / | -8.9 | / | /
CC(C)Sc1nnc(Cn2c(=O)sc3ccccc32)n1-c1ccccc1 | 5.8 | -2.1 | -3.0 | 0.3 | 2.0 | / | /
O=C(COC(=O)C1CCN(S(=O)(=O)c2ccc3c(c2)OCCO3)CC1)Nc1ccc(C(F)(F)F)cc1 | -3.9 | 8.7* | 13.0 | 3.8 | 1.2 | 12.9 | 10.7*
O=C(NC1CCCCN(Cc2cccc(F)c2)C1=O)c1ccc(F)cc1 (configuration not stated) | 3.7 | -4.6 | -4.5 | / | 1.3 | / | /
COc1ccc(CCN(C(=S)Nc2ccccc2)C2CC(=O)N(c3ccccc3)C2=O)cc1 (configuration not stated) | 1.2 | 3.8 | 11.4 | 0.5 | 4.3 | / | /
COc1cccc(CO[C@H]2C=C[C@@H](c3ccccc3)O[C@@H]2COC(C)=O)c1 | 0.7 | -2.1 | -6.6 | / | 5.3 | / | /
SMILES | Tn7 DDE FP | ADAM17 inh | ADAM10 inh | MT1-MMP act inh | Tn6 DDE FP | ADAM10 counter | ADAM17 confirm
COc1cccc(C2SCC(=O)N2c2ccc(C)cc2)c1OC (configuration not stated) | -3.4 | 1.4 | 4.7 | -6.7 | 2.4 | / | /
COc1ccccc1C1c2c(ncn(-c3ccccc3)c2=N)Oc2ccc3ccccc3c21 (configuration not stated) | 1.3 | 1.3 | 15.6 | / | 2.1 | / | /
Cc1ccc(-c2csc(C(O)(c3ccccc3)C(F)(F)F)n2)cc1C (configuration not stated) | 3.8 | 6.9 | 5.9 | 1.3 | 5.7 | / | /
COc1ccc(C2/C=C\CN(C(=O)c3ccccc3)[C@H](Cc3ccccc3)C(=O)N2Cc2ccc(F)cc2)cc1 (some centres not stated) | -2.2 | 11.2* | 12.9 | -6.5 | -1.8 | 21.2* | 10.6*
CC(=O)NC(c1ccc(F)c(F)c1)c1nc(-c2cccc(F)c2)cs1 (configuration not stated) | -9.3 | -0.8 | 5.9 | -0.5 | -0.4 | / | /
CC(C)C1Nc2c(O)cc(Cl)c([N+](=O)[O-])c2C2C=CCC21 (configuration not stated) | 0.3 | 14.7* | 19.0 | 13.1 | 4.1 | 20.7* | 14.0*
COc1ccc(CSc2nnc(SCC(=O)Nc3ccc4c(c3)OCO4)s2)cc1 | -1.2 | 7.4 | 8.7 | / | -2.3 | / | /
CCCCc1c(C)c2cc(C)ccc2[nH]c1=O | -3.6 | -1.4 | -8.1 | 3.5 | -2.3 | / | /
CCCc1ccc(C(C)NC(=S)NCc2ccc(F)cc2)cc1 (configuration not stated) | 5.9 | 9.1* | 12.4 | -0.2 | -1.2 | 34.4* | 17.0*
Cc1[nH]c2ccccc2c1/C=N\NC(=O)CNc1ccc2c(c1)OCO2 | 6.1 | 12.9* | 6.6 | -3.4 | -7.4 | -1.8 | 7.2
CCOC(=O)CC1(C)Oc2ccccc2N1S(=O)(=O)c1ccc(C)cc1 (configuration not stated) | -6.2 | 9.9* | 14.1 | 4.5 | 2.0 | 8.4 | 5.8
Cc1ccccc1-c1nc(S(=O)(=O)c2ccc(Br)cc2)c(NCc2cccnc2)o1 | -0.3 | 9.9* | 19.3 | -13.2 | 0.9 | 15.8 | 25.2*
Nn1c(SCC(=O)Nc2ccccc2-c2ccccc2)nnc1-c1cc(-c2ccccc2)n[nH]1 | -2.7 | 0.6 | -8.0 | / | -1.0 | / | /
C[C@H]1CNC(=O)c2c(C(=O)N3CCN(c4ccccc4)CC3)ncn21 | -0.2 | -1.7 | -10.2 | / | 3.6 | / | /
CCOc1cc(C(=O)OCC(=O)Nc2ccc(SC(F)F)cc2)cc(OCC)c1OCC | -0.1 | 10.1* | 19.2 | -3.7 | -6.0 | 37.8* | 18.5*
